According to paper PMC2647857 (Journal of the American Chemical Society, 2009):
Values joined by “and” are separate entries in the source; they are usually repeats but may differ in a detail not shown here. Equal entries are not always repeated. Where two headings read alike, the source gives them in different places.

How the values were obtained:
NP1-E55Q = NP1-E55Q (Rhodnius prolixus, UniProt Q26239, E78Q); assay: biochemical; assay type: binding
[1] = Spectroelectrochemical midpoint potential of the NO complex; assay type: physicochemical, Rhodnius prolixus; conditions: for ΔpHΔ(Em,NO) = ΔEm,NO(pH7.5) − ΔEm,NO(pH5.5) / ΔEm,NO = Em(mutant)−Em(standard) / Em,NO: NO bound
Summary of the method: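 Spectroelectrochemistry of ~0.05 mM E. coli-expressed protein in 0.1 M sodium phosphate or acetate at pH 5.5, 6.5 and 7.5, 27 ± 1 °C. SNAP supplied NO at a level fully complexing both oxidation states. Ag/AgCl reference ([…] mV vs SHE). Absorbance versus applied potential fit to Nernst equation; pH dependence and mutant−standard differences derived.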

[2] = Imidazole binding constant to Fe; set-up: species or system Rhodnius prolixus
[3] = Spectroelectrochemical midpoint potential, ligand-free; assay type: physicochemical, Rhodnius prolixus; conditions: for ΔEm = Em(mutant)−Em(standard) / Em: ligand-free
[4] = Histamine binding constant to Fe; set-up: species or system Rhodnius prolixus; conditions: pH 7.5
[5] = NO bound, cited from earlier work
[6] = ligand-free, cited from earlier work
[7] = read-out: Kd for NO dissociation, Fe(III), cited from earlier work
[8] = NO binding constant to Fe; set-up: species or system Rhodnius prolixus; conditions: pH 7.5

Sequence of NP1-E55Q (Q26239 24-207 E78Q): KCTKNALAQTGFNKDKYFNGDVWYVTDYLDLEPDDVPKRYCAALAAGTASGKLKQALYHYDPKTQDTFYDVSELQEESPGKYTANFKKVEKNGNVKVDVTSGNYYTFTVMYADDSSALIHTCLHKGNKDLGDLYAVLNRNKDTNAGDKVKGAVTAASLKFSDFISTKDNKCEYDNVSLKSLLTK

Molecule	ΔpHΔ(Em,NO) = ΔEm,NO(pH7.5) − ΔEm,NO(pH5.5) [1]	ΔEm,NO = Em(mutant)−Em(standard) ([1]; pH 5.5)	Em,NO ([1]; pH 5.5, 27 °C)	ΔEm,NO = Em(mutant)−Em(standard) ([1]; pH 6.5)	Em,NO ([1]; pH 6.5, 27 °C)	ΔEm,NO = Em(mutant)−Em(standard) ([1]; pH 7.5)	Em,NO ([1]; pH 7.5, 27 °C)	ΔEm = Em(mutant)−Em(standard) ([3]; pH 5.5)	Em ([3]; pH 5.5, 27 °C)	ΔEm = Em(mutant)−Em(standard) ([3]; pH 6.5)	Em ([3]; pH 6.5, 27 °C)	ΔEm = Em(mutant)−Em(standard) ([3]; pH 7.5)	Em ([3]; pH 7.5, 27 °C)	also measured
c1c[nH]cn1 [imidazole, imidazole (ImH)]	–	–	–	–	–	–	–	–	–	–	–	–	–	Kd (NP1-E55Q): 0.2 µM
NP2-D1A,D29A: site-directed mutant of NP2-D1A, D29 replaced by Ala	50±3 mV	−28±2 mV	20±1 mV vs. SHE	26±2 mV	36±1 mV vs. SHE	22±2 mV	2±1 mV vs. SHE	−17±3 mV	−334±3 mV vs. SHE	19±6 mV	−308±3 mV vs. SHE	12±3 mV	−313±1 mV vs. SHE	binding constant of imidazole larger than that of histamine ([2]; pH 7.5): 1.3 log units
NP2-D1A,D31A: site-directed mutant of NP2-D1A, D31 replaced by Ala	22±3 mV	−10±2 mV	38±2 mV vs. SHE	−3±2 mV	7±2 mV vs. SHE	12±3 mV	−8±2 mV vs. SHE	−55±6 mV	−373±6 mV vs. SHE	−45±9 mV	−372±8 mV vs. SHE	−41±4 mV	−366±3 mV vs. SHE	–
NP2-D1A,D36A: site-directed mutant of NP2-D1A, D36 replaced by Ala	39±5 mV	−12±4 mV	36±4 mV vs. SHE	20±2 mV	30±2 mV vs. SHE	28±3 mV	8±2 mV vs. SHE	25±4 mV	−293±3 mV vs. SHE	11±7 mV	−315±4 mV vs. SHE	18±5 mV	−307±4 mV vs. SHE	–
NP2-D1A,D89A: site-directed mutant of NP2-D1A, D89 replaced by Ala	33±3 mV	3 mV and 3±2 mV	–	9±2 mV	19±1 mV vs. SHE	37 mV and 37±2 mV	17±2 mV vs. SHE	34±3 mV	−284±3 mV vs. SHE	23±7 mV	−304±4 mV vs. SHE	5±4 mV	−320±3 mV vs. SHE	–
NP2-D1A,D99A: site-directed mutant of NP2-D1A, D99 replaced by Ala	21±2 mV	−10±2 mV	38±1 mV vs. SHE	−1±3 mV	9±2 mV vs. SHE	11±2 mV	−9±1 mV vs. SHE	14±4 mV	−304±4 mV vs. SHE	13±6 mV	−314±1 mV vs. SHE	−12±5 mV	−337±4 mV vs. SHE	–
NP2-D1A,D128A: site-directed mutant of NP2-D1A, D128 replaced by Ala	38±4 mV	−16±4 mV	32±3 mV vs. SHE	−8±2 mV	2±1 mV vs. SHE	22±2 mV	2±1 mV vs. SHE	7±4 mV	−311±4 mV vs. SHE	–	–	−57±4 mV	−382±3 mV vs. SHE	–
NP2-D1A,E53Q: site-directed mutant of NP2-D1A, buried E53 replaced by Gln	64±4 mV	40±3 mV	88±3 mV vs. SHE	95±2 mV	105±1 mV vs. SHE	104 mV and 104±3 mV	84±2 mV vs. SHE	–	–	–	–	10±4 mV	−316±3 mV vs. SHE	–
NP2-D1A,E100A: site-directed mutant of NP2-D1A, E100 replaced by Ala	24±3 mV	−5±2 mV	43±2 mV vs. SHE	−5±2 mV	5±1 mV vs. SHE	19±2 mV	0±1 mV vs. SHE	6±6 mV	−312±6 mV vs. SHE	17±7 mV	−310±3 mV vs. SHE	−32±6 mV	−357±5 mV vs. SHE	larger histamine binding constant than standard [4]: 0.7 log units
NP2-D1A,E124A: site-directed mutant of NP2-D1A, E124 replaced by Ala	−2±6 mV	4±5 mV	52±5 mV vs. SHE	–	–	2±3 mV	−18±3 mV vs. SHE	125±4 mV	−193±4 mV vs. SHE	–	–	7±4 mV	−318±2 mV vs. SHE	increase in imidazole binding constant ([2]; at both pH values (5.5 and 7.5)): 0.7 log units
NP2-D1A,K127A: site-directed mutant of NP2-D1A, K127 replaced by Ala	27±5 mV	−27±3 mV	21±2 mV vs. SHE	−4±2 mV	6±2 mV vs. SHE	–	−20±4 mV vs. SHE	−9±5 mV	−327±5 mV vs. SHE	−2±6 mV	−329±3 mV vs. SHE	−54±4 mV	−379±2 mV vs. SHE	midpoint potential more negative with respect to NP2-D1A ([3]; pH 7.5, absence of NO): 54 mV
NP2-D1A: D1A mutant of NP2 with M0 cleaved during expression, used as standard	–	–	–	–	–	–	–	–	–	–	–	–	–	decrease of NO-bound Em between pH 5.5 and 7.5 ([1]; NO complex): 68 mV; pH dependence of Em, negative shift ([1]; NO complex, pH 5.5–7.5 range): 34 mV/pH unit; Em,NO ([5]; pH 5.5, 27 °C ref 20): 48±1 mV vs. SHE; Em,NO ([5]; pH 6.5, 27 °C ref 20): 10±1 mV vs. SHE; Em,NO ([5]; pH 7.5, 27 °C ref 20): −20±1 mV vs. SHE; Em ([6]; pH 5.5, 27 °C ref 20): −318±1 mV vs. SHE; Em ([6]; pH 6.5, 27 °C ref 20): −327±6 mV vs. SHE; Em ([6]; pH 7.5, 27 °C ref 20): −325±3 mV vs. SHE
NP2–M0D1: recombinant wild-type nitrophorin 2 expressed with the N-terminal methionine present	–	–	–	–	–	–	–	–	–	–	–	–	–	Kd ([7]; pH 5.5 ref 19): 0.001 µM; Kd ([7]; pH 7.5 ref 19): 0.02 µM; NO formation constant Kf, Fe(III) form [8]: 2e+08 M⁻¹; Kd ([8]; read-out: NO dissociation constant Kd, Fe(III) form): 0.005 µM
